Reference: ChEMBL document CHEMBL5150070, “Tricyclic SpiroLactams Kill Mycobacteria In Vitro and In Vivo by Inhibiting Type II NADH Dehydrogenases” (J Med Chem, 2022)

Tests used:
[1] = tested on: Mycobacterium tuberculosis; assay: Antimycobacterial activity against Mycobacterium tuberculosis H37Rv infected in human A-THP1 macrophages assessed as viability of infected macrophages incubated for 96 hrs by fluorescence microplate assay; assay type: functional, organism-based
Summary of the method: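 THP-1 cells differentiated with 50 ng/mL PMA for 72 h, infected with log-phase H37Rv (MOI 10, 2 h), and extracellular bacteria killed with 50 µg/mL amikacin for 1 h. Cells detached and seeded at 5×10⁵/mL in RPMI-10% FBS with PMA onto pre-dispensed compound, 96 h at 37°C, 5% CO₂. Macrophage viability by 0.05% resazurin fluorescence.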

[2] = tested on: Mycobacterium tuberculosis; assay: Bactericidal activity against Non-replicating Mycobacterium tuberculosis ss18b-lux model assessed as decrease in luminescence at 10 to 10000 nM; assay type: functional, organism-based; settings: dose 10-10000 nM, TDE = time-dependent effect
Summary of the method: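 Non-replicating streptomycin-starved 18b-lux (14-day starvation) diluted to OD600 0.15 in white 96-well plates with compound and incubated at 37°C. Luminescence read on days 1, 2, 5 and 7 and expressed relative to no-antibiotic controls (n ≥ 3).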

[3] = tested on: Mycobacterium tuberculosis; assay: Bactericidal activity against Non-replicating Mycobacterium tuberculosis ss18b-lux assessed as decrease in colony forming unit measured at 0.6 uM after 1 weeks; assay type: functional
Summary of the method: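 Streptomycin-dependent 18b-lux starved of streptomycin for 14 days (OD600 reset to 0.2 on days 7 and 13) to become non-replicating. Diluted to OD600 0.15 on dispensed compound and held at 37°C. On day 7, active wells plated on 7H11-OADC with 50 µg/mL streptomycin and incubated up to 8 weeks for cfu.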

For `CO[C@H]1/C=C/O[C@@]2(C)Oc3c(C)c(O)c4c(O)c(c(/C=N/N5CCN(C)CC5)c(O)c4c3C2=O)NC(=O)/C(C)=C\C=C\[C@H](C)[C@H](O)[C@@H](C)[C@@H](O)[C@@H](C)[C@H](OC(C)=O)[C@@H]1C` [RIFAMPIN], the IC50 [1] was 91 nM, the Activity [2] was “Tde” and the Activity [3] was 1 log10CFU.
